Measured values from ChEMBL document CHEMBL3769340, “Drug design, synthesis, in vitro and in silico evaluation of selective monoaminoxidase B inhibitors based on 3-acetyl-2-dichlorophenyl-5-aryl-2,3-dihydro-1,3,4-oxadiazole chemical scaffold” (Eur J Med Chem, 2016).

How the values were obtained:
[1] = target: T1, Amine oxidase [flavin-containing] B (Homo sapiens, UniProt P27338); assay: Inhibition of human recombinant MAO-B expressed in baculovirus infected BTI cells using p-tyramine as substrate after 15 mins by Amplex Red-based fluorescence assay; type: cell-based
T1 sequence (P27338 whole entry): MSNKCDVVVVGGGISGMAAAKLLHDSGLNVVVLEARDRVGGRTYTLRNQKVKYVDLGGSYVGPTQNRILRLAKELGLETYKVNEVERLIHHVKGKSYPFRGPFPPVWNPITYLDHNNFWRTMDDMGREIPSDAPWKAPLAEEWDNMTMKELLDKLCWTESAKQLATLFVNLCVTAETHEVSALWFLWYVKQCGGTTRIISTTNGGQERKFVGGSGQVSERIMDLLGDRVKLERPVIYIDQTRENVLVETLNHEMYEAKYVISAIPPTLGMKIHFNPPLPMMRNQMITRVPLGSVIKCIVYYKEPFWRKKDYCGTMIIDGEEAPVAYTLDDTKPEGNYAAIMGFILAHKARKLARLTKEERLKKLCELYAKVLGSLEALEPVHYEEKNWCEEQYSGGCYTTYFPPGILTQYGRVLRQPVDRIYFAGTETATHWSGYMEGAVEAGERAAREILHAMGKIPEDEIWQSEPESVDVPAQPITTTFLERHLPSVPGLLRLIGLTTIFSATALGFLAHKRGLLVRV

[2] = target: T2, Amine oxidase [flavin-containing] A (Homo sapiens, UniProt P21397); assay: Inhibition of human recombinant MAO-A expressed in baculovirus infected BTI cells using p-tyramine as substrate at 100000 nM after 15 mins by Amplex Red-based fluorescence assay; conditions: 0.25 h, 100 µM
T2 sequence (P21397 whole entry): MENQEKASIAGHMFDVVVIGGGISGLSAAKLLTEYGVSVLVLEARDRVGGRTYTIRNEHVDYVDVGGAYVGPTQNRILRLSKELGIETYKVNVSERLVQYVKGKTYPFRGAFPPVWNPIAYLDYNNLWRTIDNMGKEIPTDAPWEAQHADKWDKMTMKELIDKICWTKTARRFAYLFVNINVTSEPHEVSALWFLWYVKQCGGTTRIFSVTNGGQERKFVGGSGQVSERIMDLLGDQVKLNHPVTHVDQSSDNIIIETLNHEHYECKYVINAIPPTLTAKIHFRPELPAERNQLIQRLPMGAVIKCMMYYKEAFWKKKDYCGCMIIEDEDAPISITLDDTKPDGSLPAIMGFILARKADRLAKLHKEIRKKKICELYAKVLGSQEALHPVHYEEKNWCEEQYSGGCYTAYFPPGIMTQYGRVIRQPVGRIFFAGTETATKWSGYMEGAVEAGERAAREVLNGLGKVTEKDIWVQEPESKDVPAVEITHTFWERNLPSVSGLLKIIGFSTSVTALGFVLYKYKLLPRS
Summary of the method: (§1)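 Recombinant hMAO-A or hMAO-B, set to oxidize 165 pmol p-tyramine/min in controls, preincubated with compound for 15 min at 37 °C in the dark. Reaction started with Amplex Red, horseradish peroxidase (1 U/mL) and p-tyramine. Resorufin fluorescence read at 37 °C (ex 545, em 590 nm), with an enzyme-free buffer blank subtracted. Single highest concentration tested: 100000 nM, or 1×10⁶ nM.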

[3] = target: T1, Amine oxidase [flavin-containing] B; assay: Inhibition of human recombinant MAO-B expressed in baculovirus infected BTI cells using p-tyramine as substrate at 100000 nM after 15 mins by Amplex Red-based fluorescence assay; conditions: 0.25 h; for inhibition (INH): bti, 100 µM; summary of the method: as §1
[4] = target: T1, Amine oxidase [flavin-containing] B; assay: Inhibition of human recombinant MAO-B expressed in baculovirus infected BTI cells using p-tyramine as substrate at 1x10'6 nM after 15 mins by Amplex Red-based fluorescence assay; conditions: 0.25 h; summary of the method: as §1

| SMILES | IC50 [1] | inhibition (INH) [2] | other results |
| --- | --- | --- | --- |
| CC(=O)N1N=C(c2ccc([N+](=O)[O-])cc2)O[C@H]1c1ccc(Cl)c(Cl)c1 | 523 nM | – | – |
| CC(=O)N1N=C(c2ccc(Br)cc2)OC1c1ccc(Cl)c(Cl)c1 (stereo not given) | 67.7 nM | Not Active | – |
| CC(=O)N1N=C(c2ccncc2)OC1c1ccc(Cl)c(Cl)c1 (stereo not given) | 69400 nM | Not Active | – |
| CC(=O)N1N=C(c2ccccc2)OC1c1ccc(Cl)c(Cl)c1 (stereo not given) | – | Not Active | inhibition at 100 µM ([3]; BTI): 40% |
| CC(=O)N1N=C(c2ccccc2C)OC1c1ccc(Cl)c(Cl)c1 (stereo not given) | 2460 nM | Not Active | – |
| COc1ccc(C2=NN(C(C)=O)C(c3ccc(Cl)c(Cl)c3)O2)cc1 (stereo not given) | 218 nM | Not Active | – |
| CC(=O)N1N=C(c2ccc([N+](=O)[O-])cc2)O[C@@H]1c1ccc(Cl)c(Cl)c1 | 7.61 nM | – | – |
| CC(=O)N1N=C(c2ccc(N(C)C)cc2)OC1c1ccc(Cl)c(Cl)c1 (stereo not given) | – | Not Active | inhibition (INH) [3]: Not Active |
| CC(=O)N1N=C(c2ccc(Cl)cc2)O[C@H]1c1ccc(Cl)c(Cl)c1 | – | – | inhibition (INH) [3]: Not Active |
| CC(=O)N1N=C(c2ccc(C)cc2)OC1c1ccc(Cl)c(Cl)c1 (stereo not given) | 19.3 nM | Not Active | – |
| CC(=O)N1N=C(c2ccc(C#N)cc2)OC1c1ccc(Cl)c(Cl)c1 (stereo not given) | – | Not Active | inhibition (INH) [3]: Not Active |
| CC(=O)N1N=C(c2ccc(Cl)cc2)O[C@@H]1c1ccc(Cl)c(Cl)c1 | 204 nM | – | – |
| CC(=O)N1N=C(c2ccc(Cl)cc2)OC1c1ccc(Cl)c(Cl)c1 (racemic) | 627 nM | Not Active | – |
| CC(=O)N1N=C(c2ccc([N+](=O)[O-])cc2)OC1c1ccc(Cl)c(Cl)c1 (racemic) | 9.46 nM | Not Active | – |
| O=C(NCCN1CCOCC1)c1ccc(Cl)cc1 [MOCLOBEMIDE] | – | – | inhibition (INH) [4]: Not Active |
